Screening data deposited in PubChem BioAssay by The Scripps Research Institute Molecular Screening Center.
Shown are actives, neighbours in structure and some others; about 1.6% of the full set was active somewhere.
UHRF1 binding = UHRF1 methylated DNA binding inhibitors, primary screen, counter-screen for MBD2 inhibitor project, biochemical, TR-FRET, human UHRF1, single concentration; AID 687016, 2013; E3 ubiquitin-protein ligase UHRF1 (Homo sapiens), Q96T88; UHRF1 binding to methylated oligo; inhibition, % at 4.4 µM; hit rate 0.75% among 370,000; in the data active = inhibition above about 21%;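 also: UHRF1 SRA domain binding a hemimethylated CpG hairpin DNA probe; 0% = median of test compound wells and 100% = reference inhibitor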
LEDGF integ inh = blockers of LEDGF/p75-dependent integrase strand transfer – biochemical, TR-FRET, high throughput, primary screen; TR-FRET IN-LEDGF/p75 DNA integration, Eu/Cy5; inhibition, % at 3.7 µM; hit rate 0.64% among 370,000; AID 743269, 2014;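 active = inhibition above the screen-wide mean plus 3 SD, cut at about 13% in these data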;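 also: signal is the Cy5 over europium emission ratio at 671 and 618 nm; 0% = plate median of compound wells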
TDP2 inh = human TDP2 enzyme inhibitors, primary screen, biochemical, epi absorbance, recombinant enzyme. Tyrosyl-DNA phosphodiesterase 2 (Homo sapiens), O95551. T5PNP hydrolysis, p-nitrophenol absorbance 415 nm. inhibition, % at 12.8 µM. hit rate 0.34% among 370,000. AID 720702, 2013;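 active = inhibition above the mean of all tested compounds plus 3 SD, set per campaign, cut at about 25% in these data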;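 also: 0% = DMSO with enzyme and 100% = buffer with substrate but no TDP2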
Target sequence (O95551 whole entry, looked up): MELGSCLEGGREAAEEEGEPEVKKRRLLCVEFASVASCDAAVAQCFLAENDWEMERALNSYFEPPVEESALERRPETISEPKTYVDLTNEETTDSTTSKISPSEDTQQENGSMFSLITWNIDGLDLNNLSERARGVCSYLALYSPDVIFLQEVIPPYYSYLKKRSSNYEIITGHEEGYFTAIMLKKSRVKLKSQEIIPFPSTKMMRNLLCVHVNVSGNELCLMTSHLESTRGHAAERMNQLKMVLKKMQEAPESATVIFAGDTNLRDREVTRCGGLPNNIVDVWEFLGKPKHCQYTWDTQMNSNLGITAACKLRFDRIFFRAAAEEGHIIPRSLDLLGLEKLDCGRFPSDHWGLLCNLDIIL
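test system = human TDP2 enzyme | input = TDP2 enzyme at 120 nM final | medium = 50 mM Tris-HCl pH 7.5 with Mg2+, KCl, DTT, BSA | also added = T5PNP substrate, 5 mM | times = 2 h at 37 °C | technique = epi absorbance | benchmarks = high control without enzyme, low control DMSO plus TDP2 | replication = each compound tested once, singlicate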
MBD2 inh = inhibitors of MBD2 binding to methylated DNA, primary screen, biochemical, TR-FRET, DNA-binding domain, human; Methyl-CpG-binding domain protein 2 (Homo sapiens), Q9UBB5; MBD2 binding to methylated oligonucleotide; inhibition, % at 4.4 µM; hit rate 0.31% among 370,000; in the data active = inhibition above about 13%
IN multimer up = HIV-1 IN multimer formation enhancers, counter-screen for LEDGF/p75 integration inhibitor project, biochemical, TR-FRET; shares compounds with LEDGF integ inh; TR-FRET HIV-1 integrase multimerization; activation, % at 7.7 µM; hit rate 17% among 2,000; AID 1053131, 2014; in the data active = activation above about 8.9%
TR-FRET interf = TR-FRET optical interference artefacts, confirmation, artefact control for LEDGF/p75-dependent integration inhibitor project, biochemical, HIV-1 IN multimerization. inhibition, % at 7.7 µM. shares compounds with LEDGF integ inh. TR-FRET optical interference counterscreen. 2,000 tested, under 10 active. AID 1053135, 2014;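 active = inhibition above the mean over all tested compounds plus 3 SD, which no compound reached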;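 also: 0% = integrase with antibodies and DMSO and 100% = antibodies without integrase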
IN-LEDGF confirm = inhibitors of HIV-1 IN-LEDGF/p75 DNA integration, confirmation, biochemical, TR-FRET; shares compounds with LEDGF integ inh; TR-FRET LEDGF/p75-dependent HIV-1 integration; AID 1053136, 2014; inhibition, % at 3.7 µM; hit rate 36% among 2,000; in the data active = inhibition above about 14%
The depositor's hits bear a star; nt = not tested or not shown.

SMILES	UHRF1 binding	LEDGF integ inh	TDP2 inh	MBD2 inh	IN multimer up	TR-FRET interf	IN-LEDGF confirm
C=CCNC(=S)Nc1ccc2nsnc2c1	-6	-3	9	-4	nt	nt	nt
Cc1cccc(NC2=C/C(=N/S(=O)(=O)c3cccs3)c3ccccc3C2=O)c1	1	2	20	-5	nt	nt	nt
C(=N\NCc1ccccc1)/c1ccc2ncccc2c1	0	-1	-2	4	nt	nt	nt
Cc1ccc(NC(=O)CSc2nnc(-c3ccco3)c(-c3ccco3)n2)cc1	8	25*	20	0	2	-12	28*
Cc1ccc(S(=O)(=O)N2c3ccccc3C[C@H]2CCC(=O)c2ccccc2)cc1	-2	-1	0	-3	nt	nt	nt
COc1ccc(NC(=O)CN2CCN(c3ccccc3Cl)CC2)cc1	-2	0	12	-3	nt	nt	nt
CC(NC(=O)CN(C)Cc1ccc(Br)cc1)c1ccccc1 (stereo not drawn)	-2	-2	-5	-7	nt	nt	nt
O=c1cc(-c2ccc(O)cc2)oc2cc(O)c(C3OC(CO)C(O)C(O)C3O)c(O)c12 (stereo not drawn)	-5	21*	5	-5	30*	-151	48*
Cc1ccccc1C(=O)c1c[nH]c(C(=O)NCCc2ccccn2)c1	1	22*	8	4	1	-4	-2
Cc1cc(C)c(OCC(=O)OCC(=O)NCc2cccs2)c(C)c1	-4	-3	-1	2	nt	nt	nt
CCCCc1c(-c2ccccc2OC)ncn1Cc1ccccc1Cl	1	6	1	2	nt	nt	nt
CN1Cc2nnn(Cc3ccccc3)c2-c2cc(N3CCCCC3)ccc2S1(=O)=O	3	7	-16	2	nt	nt	nt
Nc1ccc2cc3ccc(N)cc3nc2c1	-368	44*	16	-38	33*	-165	74*
Cc1cc(Oc2ccc([N+](=O)[O-])cc2)nc(N2CCOCC2)n1	1	6	-22	-4	nt	nt	nt
Cc1cccc(/C(N)=N/OC(=O)Cc2cccc3ccccc23)c1	0	2	2	1	nt	nt	nt
O=C(CNS(=O)(=O)c1cc2ccccc2s1)N1CCN(c2ccccn2)CC1	0	0	3	-3	nt	nt	nt
O=C(Cc1cnn(-c2ccccc2)c1)c1ccc(O)c(O)c1O	5	22*	-7	4	10*	-36	18*
O=C(CCc1ccc(S(=O)(=O)N2CCOCC2)cc1)N/N=C/c1ccc(O)c(O)c1O	1	17*	-5	-3	18*	-66	27*
CCOC(=O)c1c(N)sc(=S)c2c1CCC2	16	34*	-1	4	1	-3	32*
CC(=O)Nc1cc2c(cc1[N+](=O)[O-])-c1ccccc1C2=NO	-4	15*	4	-8	0	1	1
COc1ccccc1COC(=O)N/C=C/c1ccco1	6	14*	-7	1	-1	4	17*
c1ccc(CN2CCN(Cc3c[nH]c4ccccc34)CC2)cc1	0	3	1	2	nt	nt	nt
COCC1CCCCN1C(=O)CCCn1nnnc1CN1CCC(C)CC1 (stereo not drawn)	-1	-2	-8	-3	nt	nt	nt
CCOC(=O)c1c(NC(=O)CSc2nnc(CNC(=O)c3ccco3)n2C)sc2c1CCC2	4	60*	-19	-5	-1	3	-3
Cc1ccc(/C=C2\SC(=S)N(C3CCS(=O)(=O)C3)C2=O)o1 (stereo not drawn)	17	24*	-3	-4	1	-7	6
Cc1cc(O)c(Oc2cc(C)cc(O)c2O)c(O)c1	1	35*	3	0	6	-31	33*
